# Compounds with a hit are over-represented: about 2.9% of the library has one in this group of screens.
# HTRA1 inhibitor: HTRA1 serine protease inhibitors, primary screen, biochemical, fluorescence polarization, HTS. 340,000 tested, 0.5% active. Q92743. recombinant HTRA1, FP-rhodamine activity-based probe. inhibition, % at 5.96 µM. AID 504803, 2011; in the data active = inhibition above about 36%;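 note: 0% = enzyme with DMSO and 100% = wells lacking enzyme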
# ABHD4 inh: ABHD4 inhibitors, primary screen, biochemical, fluorescence polarization, mouse; (Lyso)-N-acylphosphatidylethanolamine lipase (Mus musculus), Q8VD66; purified mABHD4, FP-Rh probe fluorescence polarization; inhibition, % at 8.92 µM; 370,000 tested, 0.54% active; AID 720543, 2013;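 active = inhibition exceeding the mean over every tested compound plus 3 SD, cut at about 30% in these data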;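 note: 0% = plate median of compound wells and 100% = S159A mutant with DMSO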
#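 Doses – 8.92 µM, single dose · Material – wild-type mouse ABHD4 protein · Replication – single well per compound (singlicate) · Measure – percent inhibition of probe binding, normalized to plate controls · Schedule – 45 min compound pre-incubation plus 60 min probe step, 25 °C · Detection – fluorescence polarization with parallel and perpendicular emission, 525/598 nm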
# SIAE primary: human SIAE inhibitors, primary screen, biochemical, fluorescence polarization, FP-Rh probe, 1536-well HTS | AID 1053197, 2014 | Sialate O-acetylesterase (Homo sapiens), Q9HAT2 | inhibition, % at 9.66 µM | 370,000 tested, 0.69% active | SIAE FP-Rh probe binding;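 active = inhibition above a cutoff: mean of compounds within the control limits plus 3 SD of those, cut at about 17% in these data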;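 note: 0% = plate median of compound wells and 100% = probe without SIAE protein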
# TCR CD3 inh: inhibitors of human TCR-CD3 interaction, primary screen, biochemical, fluorescence, TAMRA-labeled TCR probe; T-cell receptor (TCR); AID 651800, 2012; 360,000 tested, 0.37% active; inhibition, % at 9.4 µM;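 note: recombinant mutant TCR 2C K166C tagged with TAMRA read by polarization; 0% = receptor in buffer alone and 100% = receptor with positive control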
# PAD4 inh: human PAD4 inhibitors, primary screen, biochemical, fluorescence polarization, 1536-well format | Protein-arginine deiminase type-4 (Homo sapiens), Q9UM07 | recombinant PAD4, RCA probe fluorescence polarization | inhibition, % at 6.36 µM | 330,000 tested, 0.41% active;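 active = percent inhibition above a cutoff equal to the mean of all tested compounds plus 3 SD, cut at about 15% in these data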;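 note: 0% = PAD4 with RCA probe and DMSO and 100% = probe without PAD4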
# PRMT1 FP inh: PRMT1 methyltransferase inhibitors, primary screen, biochemical, fluorescence polarization. inhibition, % at 2.79 µM. recombinant PRMT1, activity-based probe fluorescence polarization. 370,000 tested, 1.3% active. Protein arginine N-methyltransferase 1 (Homo sapiens), Q99873;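 active = inhibition above about 21% made by adding two undisclosed values, limit read from the data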
# Target sequence (Q99873 whole entry, looked up): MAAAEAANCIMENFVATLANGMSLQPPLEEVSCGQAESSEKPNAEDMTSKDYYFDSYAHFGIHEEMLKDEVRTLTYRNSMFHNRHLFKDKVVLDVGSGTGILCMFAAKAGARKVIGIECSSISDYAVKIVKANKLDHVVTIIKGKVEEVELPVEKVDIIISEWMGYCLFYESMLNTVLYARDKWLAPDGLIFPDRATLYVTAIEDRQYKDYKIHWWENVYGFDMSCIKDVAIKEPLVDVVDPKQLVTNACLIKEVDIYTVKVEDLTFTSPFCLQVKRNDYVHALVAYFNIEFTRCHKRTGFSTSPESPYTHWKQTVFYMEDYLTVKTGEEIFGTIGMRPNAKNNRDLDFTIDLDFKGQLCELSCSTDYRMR
# BSA TAMRA ctr: compounds interfering with TAMRA-BSA probe, counter-screen for TCR-CD3 interaction inhibitor project, biochemical, fluorescence, TAMRA-labeled BSA. AID 652035, 2013. shares compounds with TCR CD3 inh. 1,200 tested, 10% active. inhibition, % at 9.4 µM. TAMRA-labeled BSA probe fluorescence counterscreen; in the data active = inhibition above about 23%;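 note: 0% = buffer low control and 100% = reference high control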
# TCR-CD3 inh conf: TCR-CD3 interaction inhibitors, retest, confirmation, biochemical, fluorescence, TAMRA-labeled TCR probe; 1,200 tested, 48% active; TAMRA-labeled TCR probe fluorescence binding assay; shares compounds with TCR CD3 inh; inhibition, % at 9.4 µM
# * marks the source's active call; other numbers are inactive results; . = not tested or not shown; + = active, no number. Cut-off read from the data, not from the text of the source, unless noted: active = inhibition above about 19%; inactive = the rest.
SMILES,HTRA1 inhibitor,ABHD4 inh,SIAE primary,TCR CD3 inh,PAD4 inh,PRMT1 FP inh,BSA TAMRA ctr,TCR-CD3 inh conf
O=C(Nc1ccc2c(c1)Cc1ccccc1-2)NC1CCCCN(Cc2cccc(Cl)c2)C1=O (stereo not given),.,-6,4,.,.,-3,.,.
C#CCNC(=O)C[C@H]1C[C@@]2(C(=O)OC)C(=C[C@H](C(C)C)O[C@@H]2C2CC2)N(CCC2=CCCCC2)C1=O,.,-3,7,.,.,-3,.,.
Cc1ccccc1-n1c(C)cc(/C=N/Nc2ccc([N+](=O)[O-])cn2)c1C,12,10,-4,-10,0,1,.,.
CCOc1ccc(/C=N/NC(=O)c2nnn(-c3nonc3N)c2-c2ccc(OCC)cc2)cc1,-13,0,-4,6,3,-1,.,.
O=C(N/N=C/c1ccc(F)cc1)c1cc(-c2ccco2)nc2ccccc12,13,0,10,30*,-1,4,-3,23*
N#Cc1c(SCC(N)=O)nc2c(c1-c1ccncc1)CCCC2,6,2,-2,-4,-1,5,.,.
CC(C)C1O/C(=N/C(=O)Nc2ccc(Cl)c(Cl)c2)NC1=O (stereo not given),-20,-59,-105,35*,-3,-1,1,4
C/C=C/c1ccc([C@H]2[C@@H](CN(CC(C)C)S(=O)(=O)c3ccccc3[N+](=O)[O-])N(C(=O)Nc3cccc(OC)c3)[C@H]2CO)cc1,.,-16,-12,.,.,-3,.,.
O=C(Nc1ccc2oc(-c3cccnc3)nc2c1)c1ccc2c(c1)OCCO2,-20,-5,-20,27*,-2,0,-5,16
O=C(O)c1ccc(-c2nc(-c3ccc(Cl)cc3Cl)cs2)cc1,10,-16,2,4,-2,-3,.,.
O=C([C@@H]1C[C@H]1c1ccccc1)N1CC[C@H]2[C@H](CCCN2Cc2cc(F)cc(F)c2)C1,.,-1,0,.,.,-2,.,.
CCOC(=O)C1=C(N)Oc2cc(C)oc(=O)c2C1c1cccnc1 (stereo not given),0,2,2,21*,-1,-3,3,0
CC1=NN(C(=O)c2ccccc2)C(O)(c2ccc(Br)cc2)C1 (stereo not given),32,8,2,24*,-1,1,-5,25*
COC(=O)C1=C(C)N(Cc2cccc(C(F)(F)F)c2)C(=NCC2CC2)NC1c1ccc(F)cc1 (stereo not given),.,10,9,7,.,-1,.,.
CC(C)c1ccc(N2CCN(C(=O)c3ccccc3NC(=O)/C=C\C(=O)O)CC2)cc1,2,6,4,-4,-1,17,.,.
COc1ccc(/C=C2\CC3(OC(=O)C4CCCC4)CCCN2C3)cc1 (stereo not given),.,3,-2,.,.,0,.,.
C[C@@H]1CN([C@H](C)CO)C(=O)c2cc(NC(=O)Nc3ccc(C(F)(F)F)cc3)ccc2O[C@H]1CN(C)Cc1ccc(Cl)c(Cl)c1,-47,-14,-11,27*,2,0,24*,46*
O=C(NC(C(=O)N/N=C/c1cc([N+](=O)[O-])ccc1O)c1n[nH]c(=O)c2ccccc12)c1ccccc1 (stereo not given),3,23,-8,29*,3,3,-5,38*
CN(C(=O)c1cccc(S(=O)(=O)N2CCCC2)c1)C1CCCCC1,2,4,5,23*,0,-1,6,1
Cc1ncc(CO)c(/C=N/NC(=O)c2cc3c(s2)CCCC3)c1O,17,8,7,38*,-1,-1,-13,27*
CC1=NN(C(=O)c2ccccc2Cl)C(O)(c2ccccc2)C1 (stereo not given),3,-7,3,21*,3,-2,-17,5
COC(=O)C1CN(Cc2ccccc2)CCS(=O)(=O)N1Cc1cn(Cc2ccccc2)nn1 (stereo not given),.,7,3,.,.,1,.,.
COc1cccc2c(SCC(=O)N/N=C/c3ccc(O)c(O)c3)cc(C)nc12,.,29,5,45*,1,29*,-14,79*
COC(=O)[C@]1(CNC(=O)C(C)(C)C)CC(=O)N(C)[C@@H]1c1ccccc1,.,0,-1,.,.,5,.,.
Cc1ccc(-n2c(SCC(=O)Nc3ccccc3-c3ccccc3)nnc2-c2ccco2)cc1,.,-1,-3,.,.,-2,.,.
SMILES,HTRA1 inhibitor,ABHD4 inh,SIAE primary,TCR CD3 inh,PAD4 inh,PRMT1 FP inh,BSA TAMRA ctr,TCR-CD3 inh conf
O=C(CNC(=O)/C=C/c1ccco1)N=Nc1c(O)[nH]c2ccccc12,4,14,6,29*,-2,19,-3,43*
CN(C)CCNC(=O)C(c1ccccc1)c1ccccc1,0,5,6,4,1,-6,.,.
COc1ccccc1C(=O)NNC(=O)c1ccc(NC(=O)CC(C)C)cc1,-10,-1,2,31*,-5,1,1,32*
COc1ccccc1C(=O)NNC(=S)NC(=O)c1cc(OC)c(OC)c(OC)c1,0,2,1,19*,2,-4,-7,9
C[C@@H]1CN([C@@H](C)CO)C(=O)Cc2cc(NC(=O)Nc3ccc(C(F)(F)F)cc3)ccc2O[C@@H]1CN(C)S(=O)(=O)c1ccc(Cl)cc1,-155,-91,-155,48*,-1,-2,14,26*
CCOc1ccc(CC(=O)NCc2ccc3c(c2)cc(C)n3C)cc1,-11,16,3,31*,0,2,1,3
COc1cccc(NC(=O)c2cc(-c3ccc(C)o3)nc3ccccc23)c1,-32,-9,-12,9,-3,10,.,.
Cc1ccc(C(=O)OCC(=O)Nc2ccc(C(N)=O)cc2)s1,10,5,2,+,0,0,-1,2
COC(=O)[C@]12C[C@H](CC(=O)N3CCC(c4ccccc4)CC3)C(=O)N(CCc3ccc(OC)c(OC)c3)C1=C[C@H](COCc1ccccc1)O[C@@H]2C,.,0,2,.,.,2,.,.
COc1ccc(-c2nn(-c3ccccc3)cc2/C=C/C(=O)N(C)CC(=O)Nc2cccc(F)c2)cc1OC,-120,-101,-89,26*,.,-4,13,26*

# From PubChem BioAssay
